37 variants from the RNAGym collection of RNA variant scans (doi:10.1126/science.aae0568) can be followed below.

The chains are these.
B1: tRNA (parent)
chain: GUUCCGUUGGCGUAAUGGUAACGCGUCUCCCUCCUAAGGAGAAGACUGCGGGUUCGAGUCCCGUACGGAACG

Variants at the floor of the assay were thinned out.

Variants of B1 are the subject of this data set. Put plainly: yeast fitness relative to wild type (ratio to wild type); higher = fitter; tRNA-Arg(CCU), competitive growth, 37 C, YPD. In a few lines:
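Genotype frequency changes were the basis for Darwinian fitness relative to wild type. The frequencies came from 100-nucleotide paired-end sequencing of gene amplicons from the start population and each end population of pooled yeast strains with tRNA-Arg(CCU) gene variants at the native locus. Competition ran in YPD at 37°C for 24 hours in six replicates, genotypes needed ≥ 100 starting reads, and estimates < 0.5 were set to 0.5.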
GUUCCGUUGGCGUAAUGGUAACGCGUCUCCCUCCUACGGGGAAGACUGCGGCUUCGAGCCCCGUUUGGAACG: the yeast fitness is ≤ 0.5.

Consider GUUCCGUUGGCGUAAUGGUAACGCGUCUCCCUCCUUAGGAGAAGACUGCAGGUUCGAGUCCCGUACGGUACG, for which the yeast fitness is ≤ 0.5.

Take GUUCCGUUGGCGUAAUGGUAACGCGUCUCCCUCCUUAGGAGAAGACUGCGCGUUCGAGUCCCGUACGGAACG: the yeast fitness is 0.612.

Take GUUCCGUUGGCGUAAUGGUAACGCGUCUCCCUCCUUAGGAGAAGACUGCGAGUUCGAGUCCCGUACGGAACG: the yeast fitness amounted to 0.61.

GUUCCGUUGGCGUAAUGGUAACGCGUCUCCCUCCUACGGAGAAGACUGGGGGUUCGAGUCCCGUACGGAACG: the yeast fitness was 0.729.

With GUUCCGUUGGCGUAAUGGUAACGCGUCUCCCUCCUACGGAGAAGACUGCGGGUUCGAGUACCGUACGGAGCG, the yeast fitness was 0.592.

With GUUCCGUUGGCGUAAUGGUAACGCGUCUCCCUCCUUAGGAGAAGACUCCGGGUUGGAGUCCCGUACGGAACG, the yeast fitness was ≤ 0.5.

Consider GUUCCGUUGGCGUAAUGGUAACGCGUCUCCCUCCUACGGAGAUGACUGCGGGUUCGAGUCCCGUUCGGAACG, for which the yeast fitness amounted to 0.651.

As to GUUCCGUUGGCGUAAUGGUAACGCGUCUCCCUCCUACGGAGAAGACUGCGGGUUCGAGUCCCGUGCGUAACG, the yeast fitness is 0.801.

As for GUUCCGUUGGCGUAAUGGUAACGCGUCUCCCUCCUACGGAGAAGACUGCGGGUUGGAGUCCCGUACGCAACG, the yeast fitness came out at 0.556.

For the variant GUUCCGUUGGCGUAAUGGUAACGCGUCUCCCUCCUACGGAGAAGGCUGGGGGUUCGAGUCCCGUACGGAACG, the yeast fitness was found to be 0.578.

GUUCCGUUGGCGUAAUGGUAACGCGUCUCCCUCCUUAGGAGAAGACUAAGGGUUCGAGUCCCGUACGAAACG: the yeast fitness was ≤ 0.5.

Take GUUCCGUUGGCGUAAUGGUAACGCGUCUCCCUCCUUAGGAGAAGACAGCGGGUUCGAGUCCCGUACGGAACG: the yeast fitness was 0.697.

For GUUCCGUUGGCGUAAUGGUAACGCGUCUCCCUCCUACGGAGAAGAUUGCGGGUUCGAGUCCCGUCCCGAACG, the yeast fitness was ≤ 0.5.

As to GUUCCGUUGGCGUAAUGGUAACGCGUCUCCCUCCUACGGAGAAGAUUGCGGGUUCGAGUCCCGUACGGAACG, the yeast fitness came out at 0.946.

As for GUUCCGUUGGCGUAAUGGUAACGCGUCUCCCUCCUUAGGAGAAGACUGCGCGCUCGAGUCCCGUACGGAACG, the yeast fitness was ≤ 0.5.

For the variant GUUCCGUUGGCGUAAUGGUAACGCGUCUCCCUCCUACGGAGACGACUGCGGGUUCGAGUCCCGUUCGGAACG, the yeast fitness amounted to 0.537.

As to GUUCCGUUGGCGUAAUGGUAACGCGUCUCCCUCCUUAGGAGAAGACUGCGGAUUCGAGUACCGUACGGAACG, the yeast fitness was ≤ 0.5.

For the variant GUUCCGUUGGCGUAAUGGUAACGCGUCUCCCUCCUUAGGAGAAGACUGCGGAUUCGAGUGCCGUACGGAACG, the yeast fitness is ≤ 0.5.

Consider GUUCCGUUGGCGUAAUGGUAACGCGUCUCCCUCCUACGGAGAAGUCUGCGCGUUCGAGUCCCGUACGGAACG, for which the yeast fitness is ≤ 0.5.

With GUUCCGUUGGCGUAAUGGUAACGCGUCUCCCUCCUUAGGAAAAGACUGGGGGUUCGAGUCCCGUACGGAACG, the yeast fitness stood at 0.601.

Turning to GUUCCGUUGGCGUAAUGGUAACGCGUCUCCCUCCUACGGAGAAGACUGGGGGUUCGAGUCCCGUCCGGAACG, the yeast fitness was ≤ 0.5.

In the case of GUUCCGUUGGCGUAAUGGUAACGCGUCUCCCUCCUUAGGAGAAGACUAAGGGUUCGAGUCCCGUACGGAACG, the yeast fitness is ≤ 0.5.

As to GUUCCGUUGGCGUAAUGGUAACGCGUCUCCCUCCUACGGAGAUGACCGCGGGUUCGAGUCCCGUACGGUACG, the yeast fitness was 0.688.

Turning to GUUCCGUUGGCGUAAUGGUAACGCGUCUCCCUCCUACGGAGAAGGCUGCGGGUUCGAGUCCCGUACGGAACG, the yeast fitness was 0.818.

Take GUUCCGUUGGCGUAAUGGUAACGCGUCUCCCUCCUUAGGAGAAGACUGCGGGUUCGAGCCCGGUACGGAACG: the yeast fitness is ≤ 0.5.

Consider GUUCCGUUGGCGUAAUGGUAACGCGUCUCCCUCCUUAGGAGAAGACUGCGGGUUCGAGGCCCGUUCGGAACG, for which the yeast fitness is ≤ 0.5.

With GUUCCGUUGGCGUAAUGGUAACGCGUCUCCCUCCUACGGAGCAGACUGCGGGUUCGAGUCCCGUACGGAACG, the yeast fitness was 0.922.

As to GUUCCGUUGGCGUAAUGGUAACGCGUCUCCCUCCUACGGAGAAGAGUGCGAAUUCGAGUCCCGUACGGAACG, the yeast fitness is ≤ 0.5.

Turning to GUUCCGUUGGCGUAAUGGUAACGCGUCUCCCUCCUACGGAGAAGACUGCGGGUUAGAGUCCCGUACGGAACG, the yeast fitness was 0.599.

With GUUCCGUUGGCGUAAUGGUAACGCGUCUCCCUCCUACGGAGAAGACUGCGGGUUUGAGUCCCGUACGGAACG, the yeast fitness is 0.769.

In the case of GUUCCGUUGGCGUAAUGGUAACGCGUCUCCCUCCUACGGGGAAGACUGCGGGUUCGAGUCCCGUACGGAACG, the yeast fitness turned out to be 0.716.

As to GUUCCGUUGGCGUAAUGGUAACGCGUCUCCCUCCUUAGGAGAAGACUGCGGGUUCAAGUCCCGUACGGUACG, the yeast fitness was ≤ 0.5.

Take GUUCCGUUGGCGUAAUGGUAACGCGUCUCCCUCCUUAGGAGAAGACUGCGAGUUCGACACCCGUACGGAACG: the yeast fitness is ≤ 0.5.

With GUUCCGUUGGCGUAAUGGUAACGCGUCUCCCUCCUUAGGACAAGUCUGUGGGUUCGAGUUCCGUACGGAACG, the yeast fitness is ≤ 0.5.

GUUCCGUUGGCGUAAUGGUAACGCGUCUCCCUCCUACGGAGAAGACUGCGGGUUCGAGUCCUGUACGGAACG: the yeast fitness came to 0.913.

For GUUCCGUUGGCGUAAUGGUAACGCGUCUCCCUCCUACGGAGACGACUGCGGGUUCGAGUCCCGUACGGAACG, the yeast fitness came out at 0.931.
